Laboratory results from ChEMBL document CHEMBL3994569, “Synthesis, anti-varicella-zoster virus and anti-cytomegalovirus activity of quinazoline-2,4-diones containing isoxazolidine and phosphonate substructures” (Eur J Med Chem, 2017).

What was measured:
[1] = (§1) Cytotoxicity against HEL cells infected with Cytomegalovirus assessed as alteration in cell morphology by microscopic method; assay type: cell-based; conditions: human, HEL cells infected with Cytomegalovirus
Outline: (§2)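 In the HEL cultures used for the antiviral assays, cell morphology was examined microscopically across varying compound concentrations. MCC is the minimum concentration causing a microscopically detectable alteration of cell morphology.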

[2] = system: Human adenovirus 2; assay: Antiviral activity against Human adenovirus 2 infected in HEL cells assessed as reduction in virus-induced cytopathogenicity; assay type: functional, cell-based; conditions: Human mastadenovirus C
Outline: (§3)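 Confluent HEL fibroblast monolayers were infected with 100 CCID50 of virus and incubated with varying concentrations of compound. Cytopathicity was scored once it was complete in untreated infected controls.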

[3] = system: Cytomegalovirus; assay: Antiviral activity against Cytomegalovirus Davis infected in HEL cells assessed as reduction in virus plaque formation; assay type: functional, cell-based
Outline: (§4)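 Confluent HEL fibroblast cultures infected with 100 PFU of HCMV and kept with varying compound concentrations. Plaques scored once plaque formation was complete in untreated infected controls.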

[4] = Cytotoxicity against virus infected HEL cells assessed as alteration in cell morphology by microscopic method; assay type: cell-based; conditions: human; outline: as §2
[5] = system: HEL; assay: Cytotoxicity against HEL cells infected with Cytomegalovirus assessed as growth inhibition; assay type: cell-based; conditions: human
[6] = system: Cytomegalovirus; assay: Antiviral activity against Cytomegalovirus AD169 infected in HEL cells assessed as reduction in virus plaque formation; assay type: functional, cell-based; outline: as §4
[7] = system: Human alphaherpesvirus 1; assay: Antiviral activity against thymidine kinase-deficient acyclovir-resistant Herpes simplex virus 1 KOS infected in HEL cells assessed as reduction in virus-induced cytopathogenicity; assay type: functional, cell-based; conditions: Human alphaherpesvirus 1, KOS; outline: as §3
[8] = system: Human alphaherpesvirus 1; assay: Antiviral activity against Herpes simplex virus 1 KOS infected in HEL cells assessed as reduction in virus-induced cytopathogenicity; assay type: functional, cell-based; conditions: Human alphaherpesvirus 1, KOS; outline: as §3
[9] = system: Human alphaherpesvirus 2; assay: Antiviral activity against Herpes simplex virus 2 G infected in HEL cells assessed as reduction in virus-induced cytopathogenicity; assay type: functional, cell-based; conditions: Human alphaherpesvirus 2, strain G
[10] = system: HMEC-1; assay: Anti-proliferative activity against HMEC1 cells by coulter counter method; assay type: ADME, cell-based, Homo sapiens
Outline: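 HMEC-1 cells at 300,000–500,000 cells/mL, mixed 1:1 by volume with serial dilutions of test compound, incubated at 37 °C. Cell number counted by Coulter counter.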

[11] = (§5) Cytotoxicity against HEL cells infected with Varicella-Zoster virus assessed as alteration in cell morphology by microscopic method; assay type: cell-based; conditions: human, HEL cells infected with Varicella-Zoster virus; outline: as §2
[12] = system: CCRF-CEM; assay: Anti-proliferative activity against human CEM cells measured after 72 hrs by coulter counter method; assay type: ADME, cell-based
Outline: (§6)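 Cells at 300,000–500,000 cells/mL, combined 1:1 by volume with compound dilutions, incubated at 37 °C: L1210 for two days, CEM for three days, HeLa for four days. Cells counted by Coulter counter.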

[13] = system: L1210; assay: Anti-proliferative activity against mouse L1210 cells measured after 48 hrs by coulter counter method; assay type: ADME, cell-based; conditions: Mus musculus, L1210, 48 h; outline: as §6
[14] = system: Human alphaherpesvirus 3; assay: Antiviral activity against thymidine kinase deficient Varicella-Zoster virus 07-1 infected in HEL cells assessed as reduction in virus plaque formation; assay type: functional, cell-based
Outline: (§7)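 Confluent HEL fibroblast cultures were infected with VZV at an input of 100 PFU and incubated with varying compound concentrations. Plaques were counted once plaque formation was complete in untreated infected controls.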

[15] = system: Human alphaherpesvirus 3; assay: Potency index, ratio of acyclovir EC50 to compound EC50 for thymidine kinase deficient Varicella-Zoster virus 07-1 infected in HEL cells assessed as reduction in virus plaque formation; assay type: functional
[16] = system: HEL; assay: (§8) Cytotoxicity against HEL cells infected with Varicella-Zoster virus assessed as growth inhibition; assay type: cell-based; conditions: human, hel
[17] = system: Human alphaherpesvirus 3; assay: Antiviral activity against thymidine kinase expressing Varicella-Zoster virus OKA infected in HEL cells assessed as reduction in virus plaque formation; assay type: functional, cell-based, strain Oka vaccine; outline: as §7
[18] = system: HeLa; assay: Anti-proliferative activity against human HeLa cells measured after 4 days by coulter counter method; assay type: ADME, cell-based; outline: as §6
[19] = as §8; assay type: cell-based; conditions: human, HEL cells infected with Varicella-Zoster virus
[20] = system: HEL; assay: as §1; assay type: cell-based; conditions: human, hel; outline: as §2
[21] = system: HEL; assay: as §5; assay type: cell-based; conditions: human, hel; outline: as §2
[22] = Human betaherpesvirus 5, Davis, HEL
[23] = Human betaherpesvirus 5, AD169, HEL
[24] = Human alphaherpesvirus 3, 07-1, HEL

SMILES | MCC [1] | EC50 [3, 22] | CC50 [5] | EC50 [6, 23] | IC50 ([10]; Homo sapiens, HMEC-1) | MCC [11] | IC50 ([12]; Homo sapiens, CCRF-CEM, 72 h) | IC50 [13] | EC50 [14, 24] | Ratio EC50 [15] | CC50 [16] | EC50 [3] | EC50 [6] | EC50 [17] | IC50 ([18]; hela) | other results
Nc1ccn(C[C@@H](CO)OCP(=O)(O)O)c(=O)n1 [CIDOFOVIR] | > 300 µM | 0.81 µM | > 300 µM | 1.44 µM |  |  |  |  |  |  |  |  |  |  |  | EC50 [2]: 10 µM; MCC [4]: > 250 µM; EC50 [7]: 3.8 µM; EC50 [8]: 2 µM; EC50 [9]: 2 µM
CCOP(=O)(OCC)C1CC(Cn2c(=O)n(Cc3ccccc3F)c(=O)c3ccccc32)ON1Cc1ccccc1 (stereo unspecified) | 100 µM | ≥ 6.5 µM | 11.8 µM | 8.94 µM | 23 µM | 100 µM | 20 µM | 17 µM | 5.1 µM | 10 - 14 | 11.8 µM |  |  |  |  | EC50 ([17]; Human alphaherpesvirus 3, strain Oka vaccine, HEL): 4.7 µM; IC50 ([18]; Homo sapiens, HeLa, 96 h): 17 µM
CCOP(=O)(OCC)C1CC(Cn2c(=O)n(Cc3ccccc3)c(=O)c3ccccc32)ON1Cc1ccccc1 (mixture of isomers; cis) | 100 µM |  | 9 µM |  | 28 µM | 100 µM | 10 µM | 18 µM | 13.2 µM |  |  | 6.5 µM | ≥ 3 µM | 7.3 µM | 33 µM | CC50 [19]: 9 µM
CCOP(=O)(OCC)C1CC(Cn2c(=O)n(Cc3ccc(F)cc3)c(=O)c3ccccc32)ON1Cc1ccccc1 (mixture of isomers; trans) |  |  | 6.6 µM |  |  |  |  |  |  | 10 - 14 | 6.6 µM | 8.94 µM | ≥ 6.5 µM | 3 µM | 18 µM | IC50 ([10]; hmec-1): 26 µM; MCC [20]: 100 µM; MCC [21]: 100 µM; IC50 ([12]; ccrf-cem): 13 µM; EC50 [14]: 3.6 µM
